Test results: ChEMBL document CHEMBL3046016, “Antifeedant and growth inhibitory effects of some neo-clerodane diterpenoids isolated from Clerodendron species (Verbenaceae) on Earias vitella and Spodoptera litura” (2003)

What was measured:
Assay type in all cases: functional
[1] = test system: Earias vittella; assay: Insecticidal activity against adult Earias vitella assessed as adult deformity at 5 ug/cm3 administered through artificial diet containing Abelmoschus esculentus seed powder (reference value: 4%)
[2] = test system: Earias vittella; assay: Insecticidal activity against third-instar larval stage of Earias vitella assessed as larval mortality at 10 ug/cm3 administered through artificial diet containing Abelmoschus esculentus seed powder (reference value: 4%)
[3] = test system: Earias vittella; assay: Insecticidal activity against adult Earias vitella assessed as adult emergence at 5 ug/cm3 administered through artificial diet containing Abelmoschus esculentus seed powder (reference value: 88%)
[4] = test system: Earias vittella; assay: Insecticidal activity against male adult Earias vitella assessed as adult longevity time at 10 ug/cm3 administered through artificial diet containing Abelmoschus esculentus seed powder (reference value: 8.2 +/- 0.4 days)
[5] = test system: Spodoptera litura; assay: Insecticidal activity against pupal stage of Spodoptera litura in compound-treated castor leaves assessed as pupal duration time at 5 ug/cm2 (reference value: 9.2 +/- 0.74 days)
[6] = test system: Spodoptera litura; assay: Insecticidal activity against pupal stage of Spodoptera litura in compound-treated castor leaves assessed as pupal weight at 10 ug/cm2 (reference value: 302.4 +/- 5.9 mg)
[7] = test system: Earias vittella; assay: Insecticidal activity against male adult Earias vitella assessed as adult longevity time at 5 ug/cm3 administered through artificial diet containing Abelmoschus esculentus seed powder (reference value: 8.2 +/- 0.4 days)
[8] = test system: Spodoptera litura; assay: Insecticidal activity against adult Spodoptera litura in compound-treated castor leaves assessed as adult emergence at 10 ug/cm2 relative to control
[9] = test system: Earias vittella; assay: Insecticidal activity against pupal stage of Earias vitella assessed as pupal mortality at 10 ug/cm3 administered through artificial diet containing Abelmoschus esculentus seed powder (reference value: 8%)
[10] = test system: Earias vittella; assay: Insecticidal activity against pupal stage of Earias vitella assessed as pupal mortality at 5 ug/cm3 administered through artificial diet containing Abelmoschus esculentus seed powder (reference value: 8%)
[11] = test system: Earias vittella; assay: Insecticidal activity against adult Earias vitella assessed as adult deformity at 10 ug/cm3 administered through artificial diet containing Abelmoschus esculentus seed powder (reference value: 4%)
[12] = test system: Earias vittella; assay: Insecticidal activity against adult Earias vitella assessed as adult emergence at 10 ug/cm3 administered through artificial diet containing Abelmoschus esculentus seed powder (reference value: 88%)
[13] = test system: Spodoptera litura; assay: Insecticidal activity against third-instar larval stage of Spodoptera litura in compound-treated castor leaves assessed as larval mortality at 10 ug/cm2 relative to control
[14] = test system: Spodoptera litura; assay: Insecticidal activity against adult Spodoptera litura in compound-treated castor leaves assessed as adult deformity at 5 ug/cm2 relative to control
[15] = test system: Spodoptera litura; assay: Insecticidal activity against male adult Spodoptera litura in compound-treated castor leaves assessed as adult longevity time at 10 ug/cm2 (reference value: 9.4 +/- 0.48 days)
[16] = test system: Earias vittella; assay: Insecticidal activity against pupal stage of Earias vitella assessed as pupal duration time at 5 ug/cm3 administered through artificial diet containing Abelmoschus esculentus seed powder (reference value: 6.4 +/- 0.21 days)
[17] = test system: Spodoptera litura; assay: Insecticidal activity against third-instar larval stage of Spodoptera litura in compound-treated castor leaves assessed as larval mortality at 5 ug/cm2 relative to control
[18] = test system: Earias vittella; assay: Insecticidal activity against pupal stage of Earias vitella assessed as pupal weight at 5 ug/cm3 administered through artificial diet containing Abelmoschus esculentus seed powder (reference value: 88.2 +/- 4.01 mg)
[19] = test system: Earias vittella; assay: Insecticidal activity against third-instar larval stage of Earias vitella assessed as larval mortality at 5 ug/cm3 administered through artificial diet containing Abelmoschus esculentus seed powder (reference value: 4%)
[20] = test system: Earias vittella; assay: Insecticidal activity against female adult Earias vitella assessed as adult longevity time at 5 ug/cm3 administered through artificial diet containing Abelmoschus esculentus seed powder (reference value: 8.6 +/- 0.48 days)
[21] = test system: Spodoptera litura; assay: Insecticidal activity against female adult Spodoptera litura in compound-treated castor leaves assessed as adult longevity time at 10 ug/cm2 (reference value: 10 +/- 0.63 days)
[22] = test system: Spodoptera litura; assay: Insecticidal activity against pupal stage of Spodoptera litura in compound-treated castor leaves assessed as pupal weight at 5 ug/cm2 (reference value: 302.4 +/- 5.9 mg)
[23] = test system: Spodoptera litura; assay: Insecticidal activity against pupal stage of Spodoptera litura in compound-treated castor leaves assessed as pupal duration time at 10 ug/cm2 (reference value: 9.2 +/- 0.74 days)
[24] = test system: Spodoptera litura; assay: Insecticidal activity against female adult Spodoptera litura in compound-treated castor leaves assessed as adult longevity time at 5 ug/cm2 (reference value: 10 +/- 0.63 days)
[25] = test system: Earias vittella; assay: Insecticidal activity against female adult Earias vitella assessed as adult longevity time at 10 ug/cm3 administered through artificial diet containing Abelmoschus esculentus seed powder (reference value: 8.6 +/- 0.48 days)
[26] = test system: Earias vittella; assay: Antifeedant activity against third-instar larval stage of Earias vitella assessed as decrease in diet consumption at 5 ug/cm3 administered through artificial diet containing Abelmoschus esculentus seed powder after 24 hr relative to acetone-treated control; parameters: scale not given: the % may be the effect or the level left
Outline: (§1)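 Artificial diet was modified Klein medium with bhendi (Abelmoschus esculentus) seed powder in place of alfalfa. Compound in acetone was mixed into bhendi meal 12 h before diet preparation so the solvent evaporated. One 3 g diet cube was given to five freshly molted third-instar larvae in a muslin-covered container. After 24 h the cubes were weighed. %AF = 100 − (treated/control)×100.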

[27] = test system: Spodoptera litura; assay: Insecticidal activity against third-instar larval stage of Spodoptera litura in compound-treated castor leaves assessed as total larval duration time at 5 ug/cm2 (reference value: 12.4 +/- 0.48 days)
[28] = test system: Spodoptera litura; assay: Insecticidal activity against pupal stage of Spodoptera litura in compound-treated castor leaves assessed as pupal mortality at 5 ug/cm2 relative to control
[29] = test system: Earias vittella; assay: Insecticidal activity against third-instar larval stage of Earias vitella assessed as total larval duration time at 10 ug/cm3 administered through artificial diet containing Abelmoschus esculentus seed powder (reference value: 8.2 +/- 0.48 days)
[30] = test system: Spodoptera litura; assay: Antifeedant activity against third-instar larval stage of Spodoptera litura in compound-treated castor leaves assessed as decrease in diet consumption at 10 ug/cm2 after 24 hr by no-choice leaf disk assay relative to acetone-treated control; parameters: scale not given: the % may be the effect or the level left
Outline: (§2)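 Larvae were reared on castor leaves at 25 ± 2 °C. In a no-choice test, compound in acetone was painted on the abaxial side of castor leaf disks and air-dried. Five freshly molted third-instar larvae, starved 4 h, were placed per Petri dish with wet cotton. There were five replicates. After 24 h, consumed leaf area was read on a leaf area meter. %AF = 100 − (treated/control)×100.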

[31] = test system: Spodoptera litura; assay: Antifeedant activity against third-instar larval stage of Spodoptera litura in compound-treated castor leaves assessed as decrease in diet consumption at 5 ug/cm2 after 24 hr by no-choice leaf disk assay relative to acetone-treated control; parameters: scale not given: the % may be the effect or the level left; outline: as §2
[32] = test system: Spodoptera litura; assay: Insecticidal activity against pupal stage of Spodoptera litura in compound-treated castor leaves assessed as pupal mortality at 10 ug/cm2 relative to control
[33] = test system: Earias vittella; assay: Insecticidal activity against third-instar larval stage of Earias vitella assessed as total larval duration time at 5 ug/cm3 administered through artificial diet containing Abelmoschus esculentus seed powder (reference value: 8.2 +/- 0.48 days)
[34] = test system: Earias vittella; assay: Insecticidal activity against pupal stage of Earias vitella assessed as pupal weight at 10 ug/cm3 administered through artificial diet containing Abelmoschus esculentus seed powder (reference value: 88.2 +/- 4.01 mg)
[35] = test system: Spodoptera litura; assay: Insecticidal activity against male adult Spodoptera litura in compound-treated castor leaves assessed as adult longevity time at 5 ug/cm2 (reference value: 9.4 +/- 0.48 days)
[36] = test system: Spodoptera litura; assay: Insecticidal activity against adult Spodoptera litura in compound-treated castor leaves assessed as adult deformity at 10 ug/cm2 relative to control
[37] = test system: Earias vittella; assay: Antifeedant activity against third-instar larval stage of Earias vitella assessed as decrease in diet consumption at 10 ug/cm3 administered through artificial diet containing Abelmoschus esculentus seed powder after 24 hr relative to acetone-treated control; parameters: scale not given: the % may be the effect or the level left; outline: as §1
[38] = test system: Spodoptera litura; assay: Insecticidal activity against third-instar larval stage of Spodoptera litura in compound-treated castor leaves assessed as total larval duration time at 10 ug/cm2 (reference value: 12.4 +/- 0.48 days)
[39] = test system: Earias vittella; assay: Insecticidal activity against pupal stage of Earias vitella assessed as pupal duration time at 10 ug/cm3 administered through artificial diet containing Abelmoschus esculentus seed powder (reference value: 6.4 +/- 0.21 days)
[40] = test system: Spodoptera litura; assay: Insecticidal activity against adult Spodoptera litura in compound-treated castor leaves assessed as adult emergence at 5 ug/cm2 relative to control

What does the source list for `CC(=O)OC[C@@]12[C@@H](OC(C)=O)C[C@@H](C)[C@](C)([C@@H]3C[C@H]4CC(O)O[C@H]4O3)[C@H]1CC[C@H](OC(C)=O)[C@]21CO1` (stereo not given in full) [15-HYDROXYEPICARYOPTIN]?
Activity [1]: 4%; mortality [2]: 8%; Activity [3]: 68%; Time [4]: 6.2 days; Time [5]: 10.8 days; Activity [6]: 258.8 mg; Time [7]: 6.6 days; Activity [8]: 62.4%; mortality [9]: 34%; mortality [10]: 28%; Activity [11]: 4%; Activity [12]: 62%; mortality at 10 µg/cm2 [13]: 32%; Activity [14]: 7.2%; Time [15]: 7.5 days; Time [16]: 9 days; mortality at 5 µg/cm2 [17]: 20%; Activity [18]: 58 mg; mortality [19]: 8%; Time [20]: 6.8 days; Time [21]: 7 days; Activity [22]: 272.2 mg; Time [23]: 11.6 days; Time [24]: 7.4 days; Time [25]: 6.6 days; Activity [26]: 62.15%; Time [27]: 13.5 days; mortality at 5 µg/cm2 [28]: 22.5%; Time [29]: 10.2 days; Activity [30]: 78%; Activity [31]: 74%; mortality at 10 µg/cm2 [32]: 27.6%; Time [33]: 9.8 days; Activity [34]: 57.2 mg; Time [35]: 8 days; Activity [36]: 9.6%; Activity [37]: 71.84%; Time [38]: 14.2 days; Time [39]: 9.6 days; Activity [40]: 70.4%

How did the Activity [1] turn out when `CC[C@@](C)(OC(C)=O)C(=O)O[C@H]1[C@H](OC(C)=O)C[C@@H]2[C@@](C)([C@@H]3C[C@H]4C=CO[C@H]4O3)[C@H](C)C[C@H](OC(C)=O)[C@@]2(COC(C)=O)[C@@]12CO2` [CLERODENDRIN B ACETATE] was run?
Its Activity is 4%.

And the mortality [2]?
The mortality was 4%.

And the Activity [3]?
Its Activity is 72.5%.

And the Time [4]?
The Time was 6.4 days.

What about the Time [5] of the same compound?
The Time was 10.2 days.

And the Activity [6]?
The Activity was 273.2 mg.

What about the Time [7] of the same compound?
The Time was 6.8 days.

And the Activity [8]?
The Activity was 64%.

And the mortality [9]?
Its mortality is 32%.

And the mortality [10]?
Its mortality is 24%.

What about the Activity [11] of the same compound?
Its Activity is 4%.

And the Activity [12]?
Its Activity is 64%.

And the mortality at 10 µg/cm2 [13]?
The mortality at 10 µg/cm2 was 24%.

And the Activity [14]?
The Activity was 4.8%.

What about the Time [15] of the same compound?
The Time was 8.5 days.

What about the Time [16] of the same compound?
The Time was 7 days.

What about the mortality at 5 µg/cm2 [17] of the same compound?
The mortality at 5 µg/cm2 was 20%.

And the Activity [18]?
The Activity was 71.2 mg.

What about the mortality [19] of the same compound?
Its mortality is 4%.

And the Time [20]?
The Time was 7.4 days.

And the Time [21]?
Its Time is 8 days.

What about the Activity [22] of the same compound?
The Activity was 284.4 mg.

And the Time [23]?
The Time was 11 days.

What about the Time [24] of the same compound?
Its Time is 8.2 days.

And the Time [25]?
Its Time is 7.2 days.

And the Activity [26]?
Its Activity is 51%.

And the Time [27]?
The Time was 12.6 days.

What about the mortality at 5 µg/cm2 [28] of the same compound?
The mortality at 5 µg/cm2 was 22.7%.

What about the Time [29] of the same compound?
Its Time is 9.7 days.

And the Activity [30]?
Its Activity is 75%.

What about the Activity [31] of the same compound?
Its Activity is 65.8%.

And the mortality at 10 µg/cm2 [32]?
Its mortality at 10 µg/cm2 is 27%.

And the Time [33]?
Its Time is 9.2 days.

And the Activity [34]?
Its Activity is 64.2 mg.

And the Time [35]?
The Time was 9 days.

And the Activity [36]?
The Activity was 8.8%.

What about the Activity [37] of the same compound?
Its Activity is 69%.

What about the Time [38] of the same compound?
The Time was 13.1 days.

And the Time [39]?
The Time was 8.8 days.

What about the Activity [40] of the same compound?
Its Activity is 72%.
